Reference: ChEMBL document CHEMBL1821701, “Stereochemical analysis of leubethanol, an anti-TB-active serrulatane, from Leucophyllum frutescens” (2011)
Converted amounts (≈) assume the structure as drawn.

Experiments:
Type in all cases: functional
[1] = system: Mycobacterium tuberculosis; test: Antitubercular activity against multidrug-resistant Mycobacterium tuberculosis CIBIN/UMF15:99 isolate by microplate Alamar blue assay relative to rifampin
[2] = system: Mycobacterium tuberculosis; test: Antitubercular activity against multidrug-resistant Mycobacterium tuberculosis CIBIN/UMF15:99 isolate by microplate Alamar blue assay relative to streptomycin
[3] = system: Mycobacterium tuberculosis; test: Antitubercular activity against multidrug-resistant Mycobacterium tuberculosis CIBIN/UMF15:99 isolate by microplate Alamar blue assay
In short: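 Modified microplate Alamar Blue assay. H37Rv ATCC 27294 is susceptible to streptomycin, isoniazid, rifampin, ethambutol and pyrazinamide. Clinical isolate CIBIN/UMF15:99 is resistant to the same five drugs. Test stocks were 2 mg/mL in 20% DMSO in Middlebrook 7H9 broth, filter-sterilized. Final concentrations ran from 100 to 0.78 µg/mL. Read-out was MIC, at least in triplicate.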

Structure (SMILES) | Ratio [1] | Ratio [2] | MIC [3]
CC(C)=CCC[C@H](C)[C@@H]1CC[C@@H](C)c2c(O)cc(C)cc21 [LEUBETHANOL] | 16 | 16 | 6.3 µg/mL (≈ 22 µM)
CN[C@@H]1[C@H](O[C@H]2[C@H](O[C@H]3[C@H](O)[C@@H](O)[C@H](N=C(N)N)[C@@H](O)[C@@H]3N=C(N)N)O[C@@H](C)[C@]2(O)C=O)O[C@@H](CO)[C@H](O)[C@H]1O [STREPTOMYCIN] |  |  | > 100 µg/mL
NNC(=O)c1ccncc1 [ISONIAZID] |  |  | 3.1 µg/mL (≈ 22.6 µM)
CO[C@H]1/C=C/O[C@@]2(C)Oc3c(C)c(O)c4c(O)c(c(/C=N/N5CCN(C)CC5)c(O)c4c3C2=O)NC(=O)/C(C)=C\C=C\[C@H](C)[C@H](O)[C@@H](C)[C@@H](O)[C@@H](C)[C@H](OC(C)=O)[C@@H]1C [RIFAMPIN] |  |  | > 100 µg/mL
CC[C@@H](CO)NCCN[C@@H](CC)CO [ETHAMBUTOL] |  |  | 8 µg/mL (≈ 39.2 µM)
